The record followed here is ChEMBL document CHEMBL1152447, “Benzothiopyranoindole-based antiproliferative agents: synthesis, cytotoxicity, nucleic acids interaction, and topoisomerases inhibition properties” (J Med Chem, 2009).

Assay [1] relates to HL-60. Description: Cytotoxicity against human HL60 cells after 72 hrs by trypan blue assay. The format is functional, cell-based. To be noted: HL-60, 72 h. Put shortly: (§1)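 Cells seeded at 4 × 10^4 per well and cultured 24 h at 37 °C in 5% CO2. Test agents then added to the complete medium for a further 72 h. Viable cells counted by trypan blue. IC50 is the concentration giving 50% fewer cells than control cultures. HL-60 grown in RPMI 1640 + 15% heat-inactivated FCS; HL-60/MX2 grown in RPMI 1640 + 10% heat-inactivated FCS.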

The test system of assay [2] is HeLa. As to the kind of experiment: Cytotoxicity against human HeLa cells after 72 hrs by trypan blue assay. Type of assay: functional, cell-based. Put shortly: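 HeLa cells grown in Nutrient Mixture F-12 with 10% heat-inactivated FCS at 37 °C, 5% CO2. Seeded at 4 × 10^4 per well for 24 h, then medium replaced with fresh medium containing test agents for 72 h. Viability by trypan blue. IC50 is the concentration reducing cell number by 50% versus control.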

Assay [3] is described as follows: Cytotoxicity against human mitoxantrone-resistant HL60/MX2 cells after 72 hrs by trypan blue assay. Type of assay: functional, cell-based. To be noted: HL60/MX2, 72 h. An outline of the steps:
as §1

Assay [4] concerns the target T1, Topoisomerase I (Bos taurus) (UniProt Q2HPH0).
T1 sequence (whole entry): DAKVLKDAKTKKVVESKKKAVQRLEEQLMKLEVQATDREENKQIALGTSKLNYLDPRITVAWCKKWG
As to the kind of experiment: Inhibition of calf thymus topoisomerase 1-mediated supercoiled pBR322DNA relaxation activity at 10 uM. An outline of the steps:
(§2)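 Calf thymus topoisomerase I (2 U) incubated with supercoiled pBR322 (0.25 μg) and compound for 60 min at 37 °C. Stopped with SDS stop buffer plus 50 μg/mL proteinase K for 30 min at 37 °C. Run on 1% agarose, stained with ethidium bromide 1 μg/mL in TAE, imaged under UV. Gels representative of three experiments.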

Assay [5] concerns the target T1, Topoisomerase I (Bos taurus). Description: Inhibition of calf thymus topoisomerase 1-mediated supercoiled pBR322DNA relaxation activity. Put shortly:
as §2

For assay [6], the target named is DNA topoisomerase 2-alpha (Homo sapiens) (UniProt P11388). As to the kind of experiment: Inhibition of human recombinant topoisomerase 2 relaxation activity assessed as supercoiled pBR322 DNA at 5 uM. An outline of the steps:
(§3)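 Human recombinant topoisomerase IIα (1 U) relaxation of supercoiled pBR322 (0.25 μg) with compound, 60 min at 37 °C. Stopped with SDS/proteinase K (50 μg/mL, 30 min, 37 °C). Products separated on 1% agarose, stained with ethidium bromide 1 μg/mL, UV imaging. Inhibition judged by retained supercoiled DNA. Gels representative of three experiments.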

The subject of assay [7] is HL-60. Description: Ratio of IC50 for mitoxantrone-resistant human HL60/MX2 cells to IC50 for human HL60 cells.
Assay [8] relates to Nucleic Acid. Description: Binding affinity to salmon testes DNA assessed as negative dichroic signal at 0.04 drug to DNA ratio by LD spectra. The format is nucleic-acid assay. Particulars: Salmonidae. An outline of the steps:
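LD spectra of salmon testes DNA (1.9 × 10^-3 M) in ETN buffer (10 mM TRIS, 10 mM NaCl, 1 mM EDTA, pH 7) at 25 °C over several [drug]/[DNA] ratios. Orientation by shear gradient of 500-700 rpm; each spectrum accumulated four times.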

Assay [9] has as its target DNA topoisomerase 2-alpha (Homo sapiens) (UniProt P11388). Description: Inhibition of human recombinant topoisomerase 2 relaxation activity assessed as supercoiled pBR322 DNA at 2.5 uM. Put shortly:
as §3

Assay [10] is described as follows: Stabilization of supercoiled pBR322 DNA-human recombinant topoisomerase 2 complex assessed as reduction in linear DNA formation at 5 uM.
Assay [11] can be described thus: Stabilization of supercoiled pBR322 DNA-human recombinant topoisomerase 2 complex assessed as reduction in linear DNA formation at 10 uM.
Assay [12] concerns the target DNA topoisomerase 2-alpha (Homo sapiens) (UniProt P11388). As to the kind of experiment: Inhibition of human recombinant topoisomerase 2 relaxation activity assessed as supercoiled pBR322 DNA. An outline of the steps: as §3
The nature of assay [13]: Stabilization of supercoiled pBR322 DNA-human recombinant topoisomerase 2 complex assessed as reduction in linear DNA formation at 20 uM.
Assay [14] concerns the target DNA topoisomerase 2-alpha (Homo sapiens) (UniProt P11388). As to the kind of experiment: Inhibition of human recombinant topoisomerase 2-mediated end-labeled DNA cleavage in absence of ATP at 5 uM.
The target is the same in assay [15]. As to the kind of experiment: Inhibition of human recombinant topoisomerase 2-mediated end-labeled DNA cleavage in absence of ATP at 200 uM.
A short description of assay [16]: Stabilization of supercoiled pBR322 DNA-human recombinant topoisomerase 2 complex assessed as reduction in linear DNA formation.
Assay [17] addresses DNA topoisomerase 2-alpha (Homo sapiens) (UniProt P11388). Description: Inhibition of human recombinant topoisomerase 2 relaxation activity assessed as supercoiled pBR322 DNA at 8 uM. Put shortly: as §3
The nature of assay [18]: Stabilization of supercoiled pBR322 DNA-human recombinant topoisomerase 2 complex assessed as reduction in linear DNA formation at 8 uM.

Structures are written as SMILES. Calls of active or inactive are those of the source. The rule behind the calls is not given here. Where only a bound is given, the exact number is not on record here.

Chain of DNA topoisomerase 2-alpha (Homo sapiens) (P11388 whole entry): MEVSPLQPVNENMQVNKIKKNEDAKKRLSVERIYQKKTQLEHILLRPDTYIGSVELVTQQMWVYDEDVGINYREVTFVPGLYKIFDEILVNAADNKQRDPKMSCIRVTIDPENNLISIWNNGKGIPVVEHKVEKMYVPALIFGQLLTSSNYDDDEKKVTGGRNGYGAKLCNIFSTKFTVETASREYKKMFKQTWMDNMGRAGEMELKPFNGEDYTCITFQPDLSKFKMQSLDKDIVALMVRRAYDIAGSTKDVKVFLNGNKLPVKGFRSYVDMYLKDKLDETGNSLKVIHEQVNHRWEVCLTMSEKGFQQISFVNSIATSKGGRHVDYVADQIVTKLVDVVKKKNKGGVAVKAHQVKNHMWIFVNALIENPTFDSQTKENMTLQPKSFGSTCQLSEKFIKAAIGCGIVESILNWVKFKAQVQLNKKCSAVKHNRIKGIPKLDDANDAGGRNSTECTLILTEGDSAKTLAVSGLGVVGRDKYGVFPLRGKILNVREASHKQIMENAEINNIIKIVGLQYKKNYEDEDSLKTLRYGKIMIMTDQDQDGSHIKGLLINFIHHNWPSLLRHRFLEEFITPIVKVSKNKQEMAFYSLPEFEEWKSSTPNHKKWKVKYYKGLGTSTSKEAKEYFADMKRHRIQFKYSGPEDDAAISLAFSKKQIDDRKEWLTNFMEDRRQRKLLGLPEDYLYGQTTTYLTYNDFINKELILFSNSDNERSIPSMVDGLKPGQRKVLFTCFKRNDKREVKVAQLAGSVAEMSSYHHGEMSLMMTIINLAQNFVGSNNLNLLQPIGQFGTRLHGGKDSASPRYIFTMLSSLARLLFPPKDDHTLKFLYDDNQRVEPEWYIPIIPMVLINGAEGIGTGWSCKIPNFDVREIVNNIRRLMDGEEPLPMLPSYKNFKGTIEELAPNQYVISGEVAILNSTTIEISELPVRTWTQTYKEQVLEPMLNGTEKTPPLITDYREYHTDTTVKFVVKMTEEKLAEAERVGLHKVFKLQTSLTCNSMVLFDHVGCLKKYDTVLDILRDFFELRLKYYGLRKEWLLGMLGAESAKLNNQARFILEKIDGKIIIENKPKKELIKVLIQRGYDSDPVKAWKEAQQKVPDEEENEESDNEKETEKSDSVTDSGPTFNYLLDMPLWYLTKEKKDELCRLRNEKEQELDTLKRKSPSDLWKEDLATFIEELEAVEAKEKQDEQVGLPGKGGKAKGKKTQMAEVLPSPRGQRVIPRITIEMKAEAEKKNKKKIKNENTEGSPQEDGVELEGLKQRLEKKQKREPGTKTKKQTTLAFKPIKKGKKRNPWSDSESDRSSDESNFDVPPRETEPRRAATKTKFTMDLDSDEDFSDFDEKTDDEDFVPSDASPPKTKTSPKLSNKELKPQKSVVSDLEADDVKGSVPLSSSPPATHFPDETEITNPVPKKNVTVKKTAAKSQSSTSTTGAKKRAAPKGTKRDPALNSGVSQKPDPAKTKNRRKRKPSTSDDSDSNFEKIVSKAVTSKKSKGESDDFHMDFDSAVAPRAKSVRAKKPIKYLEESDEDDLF

The term IC50 denotes the concentration that gives 50% inhibition. A higher IC50 goes with lower potency. `CCN(CC)CCn1c2ccc(Cl)cc2c2sc3cc(OC)ccc3c(=O)c21`: the IC50 in assay [1] was 0.71 µM; in assay [2], 1.12 µM.

For `COc1ccc2c(=O)c3c(sc2c1)c1ccccc1n3CCN(C)C`, the IC50 in [3] was 2.35 µM; in assay [1], 0.41 µM; in assay [2], 1.3 µM. The result in assay [4], in assay [6], in [8], in assay [9], in [10] and in assay [11] was Active. For the same molecule, the result in [13] was Active. Moreover, the Activity entry in assay [5] and in [12] was “Dose-dependent effect” in each case. In addition, in assay [7], the “Ratio IC50” value is listed as 6.

In the case of `CCN(CC)CCn1c2ccc(OC)cc2c2sc3cc(OC)ccc3c(=O)c21`, the half-maximal inhibitory concentration (IC50) in assay [1] was determined as 1.1 µM; in assay [2], 2.3 µM.

For the molecule `CCN(CC)CCn1c2ccccc2c2sc3cc(OC)ccc3c(=O)c21`, the outcome in assay [8] and in [9] was Active. Besides, the IC50 in assay [1] stood at 1.8 µM; in [2], 2.7 µM.

As for `CN(C)CCCn1c2ccccc2c2sc3cc(Cl)ccc3c(=O)c21`, the IC50 in [1] came to 7.19 µM; in assay [2] it was 14.1 µM.

Take `COc1ccc2c(=O)c3c(sc2c1)c1cc(Cl)ccc1n3CCN(C)C`: the IC50 in [1] worked out at 1.17 µM; in assay [2], 1.82 µM.

In the case of `CCN(CC)CCn1c2ccccc2c2sc3cc(Cl)ccc3c(=O)c21`, the IC50 in [1] worked out at 3.21 µM; in [2], 4.33 µM.

Take `COc1ccc2c(=O)c3c(sc2c1)c1cc(OC)ccc1n3CCCN(C)C`: the IC50 was 1.35 µM in [1] and 2.6 µM in assay [2].

As to `CCN(CC)CCCn1c2ccccc2c2sc3cc(OC)ccc3c(=O)c21`, the result in assay [8] and in assay [9] was Active. Further, the IC50 in assay [1] was 2.4 µM; in assay [2], 3.9 µM.

For `COc1ccc2c(=O)c3c(sc2c1)c1cc(OC)ccc1n3CCN(C)C`, the outcome in [14], in assay [6], in assay [9] and in assay [15] was Active. Further, the IC50 is 0.66 µM in assay [1] and 2.15 µM in [2]. In addition, the Activity entry in [12] was “Dose-dependent effect”. The outcome in assay [16] was inactive.

Regarding `COc1cc(NS(C)(=O)=O)ccc1Nc1c2ccccc2nc2ccccc12`, the result in assay [17] and in assay [18] was Active.

Turning to `O=c1c2ccc(Cl)cc2sc2c1[nH]c1ccccc12`, the IC50 in assay [1] and in assay [2] was greater than 20 µM in each case.

For `Cc1c2ccncc2c(C)c2c1[nH]c1ccccc12` [ELLIPTECINE], the half-maximal inhibitory concentration (IC50) in assay [1] is 0.66 µM; in [2], 0.29 µM.

For `CN(C)CCn1c2ccccc2c2sc3cc(Cl)ccc3c(=O)c21`, the half-inhibitory concentration (IC50) in [1] amounted to 1.31 µM; in assay [2] it was 1.53 µM.

As to `COc1ccc2c(=O)c3[nH]c4ccc(OC)cc4c3sc2c1`, the IC50 in assay [1] and in assay [2] was greater than 20 µM in each case.

For `COc1ccc2c(=O)c3[nH]c4ccccc4c3sc2c1`, the result in assay [8] and in assay [9] was Active. For the same molecule, the IC50 in assay [1] and in assay [2] was greater than 20 µM each time.

For `CCN(CC)CCCn1c2ccc(Cl)cc2c2sc3cc(OC)ccc3c(=O)c21`, the IC50 in assay [1] was 1.02 µM; in assay [2], 1.68 µM.

As to `COc1ccc2c(=O)c3[nH]c4ccc(Cl)cc4c3sc2c1`, the IC50 in assay [1] and in assay [2] was greater than 20 µM in each case.

Consider `COc1ccc2c(=O)c3c(sc2c1)c1cc(Cl)ccc1n3CCCN(C)C`, for which the IC50 turned out to be 1.07 µM in assay [1] and 1.85 µM in assay [2].

In the case of `CCN(CC)CCCn1c2ccccc2c2sc3cc(Cl)ccc3c(=O)c21`, the IC50 came out at 2.64 µM in assay [1] and 2.91 µM in assay [2].

As for `CCN(CC)CCCn1c2ccc(OC)cc2c2sc3cc(OC)ccc3c(=O)c21`, the IC50 in assay [1] worked out at 1.5 µM; in [2], 2.5 µM.

Turning to `COc1ccc2c(=O)c3c(sc2c1)c1ccccc1n3CCCN(C)C`, the IC50 stood at 1.9 µM in [1] and 2.9 µM in assay [2]. In addition, the result in [9] was Active.
